Results: paper PMC4609241 (Molecular imaging and biology : MIB : the official …, 2015)
Read-outs that look alike come from different tables or passages of the source.

What was measured:
Assay type in all cases: in vivo, mouse
[1] = system: U87 MG glioblastoma xenografts; assay: Biodistribution study in tumor xenograft mice
Summary of the method: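 Tumour xenograft mice were injected with the tracer, with or without Olaparib pre-injection. Mice were euthanized at 90 min p.i. and organ radioactivity was counted, expressed as %ID/g (n = 4, mean ± SD). Tumour-to-non-target tissue ratios, including tumour/brain and tumour/muscle, were calculated.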

U87 MG tumor [2] = conditions: for Tumor to brain ratio: ex vivo
U87 MG tumor [3] = assay: Autoradiography of resected tissues
Summary of the method: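 U87 MG tumour-bearing mice got the 18F-labelled fluorescent PARP1 tracer alone, or the tracer 30 min after Olaparib as a blocking agent. Tumour, brain and muscle were resected, and tumour slices were imaged by autoradiography beside H&E staining. Tissue/muscle ratios were calculated for tumours and brains in the non-blocked and blocked groups.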

[4] = system: U87 MG glioblastoma xenografts; assay: Small animal PET imaging of U87 MG glioblastoma xenografts
Summary of the method: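 Mice carrying U87 MG xenografts in the right shoulder were given 100–200 μl tracer (80–160 mCi/μmol), e.g. 200 μCi in 100 μl 15 % PEG300/85 % 0.9 % saline. PET/CT gave coronal and axial reconstructions, and tumour uptake and SUV were derived. Blocked mice were pre-injected with a 50-fold excess of Olaparib (3.7 μmol in 100 μl of the same vehicle).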

Ex vivo blood half-life = conditions: tail vein injection, 27 μCi, 100 μl
Summary of the method: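 For blood clearance, the tracer was given by tail vein. Blood was collected at 5, 15, 30, 60 and 120 min, weighed and γ-counted, and expressed as %IA/g (n = 4). A weighted t1/2 was derived.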

[5] = blocked, pre-injection of Olaparib

CC1=CC(C)=[N+]2C1=Cc1ccc(CCC(=O)N3CCN(C(=O)c4cc(Cc5n[nH]c(=O)c6ccccc56)ccc4F)CC3)n1[B-]2(F)[18F] (stereo not drawn) [[^18F]PARPi-FL]
Tumor to muscle ratio ([1]; 90 min post injection): 4±0.6
Metabolic stability in vivo (defluorination) ([1]; U87 MG xenograft-bearing mice, bone uptake): quick metabolic defluorination
Tumor to brain tissue ratio ([1]; biodistribution): 12±2.1
Reduction of uptake in blocked U87 MG tumors ([1]; blocked U87 MG tumors): 84%
Kidneys uptake [1, 5]: 0.4±0.1 %ID/g
Liver uptake [1, 5]: 2.02± 0.2 %ID/g
Kidneys uptake ([1]; non-blocked): 0.7±0.1 %ID/g
Liver uptake ([1]; non-blocked): 3.8±0.4 %ID/g
Tumor uptake ([1]; positive control group (non-blocked), 90 min p.i.): 0.78±0.1 %ID/g
Reduction of tumor uptake in Olaparib-blocked organs (U87 MG tumor [2]; autoradiography): 66±9%
Tumor to brain ratio (U87 MG tumor [2]; autoradiography): ninefold
Reduction of tumor uptake in Olaparib-blocked organs (U87 MG tumor [2]; surface fluorescence imaging): 74±12%
Tumor to brain ratio (U87 MG tumor [2]; surface fluorescence imaging): sevenfold
Lowering of tumor to muscle ratio by blocking (U87 MG tumor [3]; Olaparib blocking): approximately 66%
Overall reduction of tumor uptake in blocked mice (autoradiography) (U87 MG tumor [3]; Olaparib injected 30 min before tracer): 80±12%
Brain to muscle ratio (autoradiography) (U87 MG tumor [3]; Olaparib-blocked mice): 1.02±0.22
Tumor to muscle ratio (autoradiography) (U87 MG tumor [3]; Olaparib-blocked mice): 2.6±1.6
Brain to muscle ratio (autoradiography) (U87 MG tumor [3]; non-blocked mice): 0.87± 0.48
Tumor to muscle ratio (autoradiography) (U87 MG tumor [3]; non-blocked mice): 7.5±0.9
Organ uptake / excretion seen by PET ([4]; PET imaging): high uptake in the liver and in the intestinal tract
Standardized uptake value (SUV) in U87 MG tumors ([4]; non-blocked): 1.10±0.53
Uptake in U87 MG tumors ([4]; non-blocked): 0.78±0.1
Standardized uptake value (SUV) in U87 MG tumors ([4]; pre-injection of an excess of Olaparib (50-fold)): 0.10±0.06
Blood half-life, weighted t1/2 (Ex vivo blood half-life): 15.6 min
